Measurements pooled from the literature.
PKN1: Serine/threonine-protein kinase N1 (PKN1, Homo sapiens, UniProt Q16512)
PADI4: Protein-arginine deiminase type-4 (PADI4, Homo sapiens, UniProt Q9UM07)
CA9: Carbonic anhydrase 9 (CA9, Homo sapiens, UniProt Q16790)
MAOB: Amine oxidase [flavin-containing] B (MAOB, Homo sapiens, UniProt P27338)
HRH1: Histamine H1 receptor (HRH1, Homo sapiens, UniProt P35367)

Compound | target | test | system | setting | quantity | result
COc1cc2ncnc(Nc3ccc(F)c(Cl)c3)c2cc1NC(=O)/C=C/CN1CCCCC1 | PKN1 | enzyme activity, inhibitor | – | 1 µM | activity vs control | 87%
CC(C)(C)n1nnc([C@H](CCCNC(=N)CF)NC(=O)c2ccc(-c3ccccc3)cc2)n1 | PADI4 | enzyme activity, inhibitor | – | – | kinact/KI | 20.8 M⁻¹ s⁻¹
Cl.Cl.c1cc(-c2cnn3cc(-c4ccc(OCCN5CCCCC5)cc4)cnc23)ccn1 | PKN1 | enzyme activity, inhibitor | – | 1 µM | activity vs control | 32%
CCOC(=O)C1CSc2[nH]c(=O)sc2C1c1cn(-c2ccccc2)nc1-c1ccc(C)cc1 (stereo not drawn) | CA9 | enzyme activity, inhibitor | – | 1 µM | inhibition | 61.4%
O=C(Nc1cccc(Cl)c1)c1ccc([N+](=O)[O-])cc1Cl | MAOB | enzyme activity, inhibitor | – | 1 µM, 20 min | inhibition | 36%
O=C(Nc1ccc(N2C(=O)c3ccccc3C2=O)c(Cl)c1)c1ncccc1Cl | Metabotropic glutamate receptor 1 (GRM1, Homo sapiens, UniProt Q13255) | calcium signal, positive allosteric modulator | T-REx-293 | – | Emax | 102%
N=C(N)NCCC[C@H](NC(=O)[C@H](Cc1ccccc1)NC(=O)[C@@H](N)Cc1c[nH]cn1)C(=O)N[C@@H](Cc1c[nH]c2ccccc12)C(=O)O | Melanocortin receptor 5 (Mus musculus, UniProt P41149) | cAMP, agonist | HEK293 | – | Emax | 85%
CCOC(=O)C1CSc2[nH]c(=O)sc2C1c1cn(-c2ccccc2)nc1-c1ccc(Br)cc1 (stereo not drawn) | CA9 | enzyme activity, inhibitor | – | 10 µM | inhibition | 80.5%
O=C(Nc1ccc([N+](=O)[O-])cc1Cl)c1ccccc1O | MAOB | enzyme activity, inhibitor | – | 1 µM, 20 min | inhibition | 14%
Cc1ccc(-c2nn(-c3ccccc3)cc2C2c3sc(=O)[nH]c3SC3C(=O)N(c4ccccc4)C(=O)C32)cc1 (stereo not drawn) | CA9 | enzyme activity, inhibitor | – | 1 µM | inhibition | 63.2%
CC(C)(C)n1nnc([C@H](CCCNC(=N)CF)NC(=O)c2ccccc2C(=O)O)n1 | PADI4 | enzyme activity, inhibitor | – | – | kinact/KI | 432 M⁻¹ s⁻¹
CN1CCC(C2c3ccccc3C=Cc3ccccc32)CC1 | HRH1 | binding | – | – | kon | 667000 M⁻¹ s⁻¹
COc1ccc(NC(=O)c2cc(Cl)ccc2O)cc1OC | MAOB | enzyme activity, inhibitor | – | 1 µM, 20 min | inhibition | 30%
Cn1cc(-c2cc3c(N4CCN(c5ncc([C@@](C)(N)c6ccc(F)cc6)cn5)CC4)ncnn3c2)cn1 | PKN1 | enzyme activity, inhibitor | – | 1 µM | activity vs control | 87%
N#CC1CSc2[nH]c(=O)sc2C1c1cn(-c2ccccc2)nc1-c1ccc(Br)cc1 (stereo not drawn) | CA9 | enzyme activity, inhibitor | – | 10 µM | inhibition | 88.5%
CCC(=O)N1CCN(c2ccc(-n3c(=O)ccc4cnc5ccc(-c6cnc7ccccc7c6)cc5c43)cc2C(F)(F)F)CC1 | PKN1 | enzyme activity, inhibitor | – | 1 µM | activity vs control | 97%
CN1CCC(=C2c3ccccc3CCc3cccnc32)CC1 | HRH1 | binding | – | – | kon | 533000 M⁻¹ s⁻¹
CC(C)CCN1c2nc(Nc3cc(F)c(O)c(F)c3)ncc2N(C)C(=O)C1C (stereo not drawn) | PKN1 | enzyme activity, inhibitor | – | 1 µM | activity vs control | 64%

Compound | target | test | system | setting | quantity | result
CN(C)C1CCN(CC#Cc2nn(C3CCCC3)c3nc(NCc4ccccc4)ncc23)C1 (stereo not drawn) | Tyrosine-protein kinase HCK (HCK, Homo sapiens, UniProt P08631) | enzyme activity, inhibitor, FRET | – | 0.1 µM | inhibition | 2%
COc1cc([N+](=O)[O-])ccc1NC(=O)c1ccc2c(c1)OCO2 | MAOB | enzyme activity, inhibitor | – | 1 µM, 20 min | inhibition | 47%
Cc1c(Cn2c(C)nc3c(C(=O)O)cc(N4CCOCC4)cc32)cccc1C(F)(F)F | PKN1 | enzyme activity, inhibitor | – | 1 µM | activity vs control | 88%
O=C(Nc1ccc([N+](=O)[O-])cc1[N+](=O)[O-])c1ccccc1O | MAOB | enzyme activity, inhibitor | – | 1 µM, 20 min | inhibition | 18%
CCOC(=O)C1CSc2[nH]c(=O)sc2C1c1cn(-c2ccccc2)nc1-c1ccccc1 (stereo not drawn) | CA9 | enzyme activity, inhibitor | – | 1 µM | inhibition | 43.6%
O=C(c1ccc(Cl)cc1)N(Cc1ccccc1)C1CCCCC1 | Muscarinic acetylcholine receptor M4 (CHRM4, Homo sapiens, UniProt P08173) | cell-free assay | – | 10 µM | inhibition | 7.1%
CC(=O)Nc1cccc(-n2c(=O)n(C3CC3)c(=O)c3c(Nc4ccc(I)cc4F)n(C)c(=O)c(C)c32)c1 | PKN1 | enzyme activity, inhibitor | – | 1 µM | activity vs control | 97%
CN1CCC(C2c3ccccc3CCc3ccccc32)CC1 | HRH1 | binding | – | – | koff | 0.000475 s⁻¹
CCOC(=O)C1CSc2[nH]c(=O)sc2C1c1cn(-c2ccccc2)nc1-c1ccc(Cl)cc1 (stereo not drawn) | CA9 | enzyme activity, inhibitor | – | 0.1 µM | inhibition | 36%
COc1cc(NC(C)=O)c(Cl)cc1C(=O)Nc1nccs1 | Beta-1 adrenergic receptor (ADRB1, Homo sapiens, UniProt P08588) | cell-free assay | – | 10 µM | inhibition | 2.5%
O=C(Nc1ccc([N+](=O)[O-])cc1Cl)c1ccc2c(c1)OCO2 | MAOB | enzyme activity, inhibitor | – | 1 µM, 20 min | inhibition | 62%
CC(C)(C)n1nnc([C@H](CCCNC(=N)CCl)NC(=O)c2ccccc2C(=O)O)n1 | PADI4 | enzyme activity, inhibitor | – | – | kinact/KI | 423 M⁻¹ s⁻¹
CCOc1ccc(C(=O)Nc2ccc(Br)cc2)cc1OCC | MAOB | enzyme activity, inhibitor | – | 1 µM, 20 min | inhibition | 13%
Cc1ccc2c(=O)c3ccccc3n(CCCN)c2c1C.O=C(O)/C=C\C(=O)O | PKN1 | enzyme activity, inhibitor | – | 1 µM | activity vs control | 64%
O=C(Nc1ccc([N+](=O)[O-])cc1)c1cc(Cl)ccc1O | MAOB | enzyme activity, inhibitor | – | 1 µM, 20 min | inhibition | 66%
CN1CCN(C2c3ccccc3CCc3ccccc32)CC1 | HRH1 | binding | – | – | kon | 567000 M⁻¹ s⁻¹
N=C(CCl)NCCC[C@H](NC(=O)c1ccccc1C(=O)O)c1nn[nH]n1 | PADI4 | enzyme activity, inhibitor | – | – | kinact/KI | 2660 M⁻¹ s⁻¹
CCC(=O)NCC[C@@H]1CCc2cc(O)c3c(c21)CCO3 | Sulfotransferase 1A1 (SULT1A1, Homo sapiens, UniProt P50225) | enzyme activity, substrate | – | pH 7 | Km | 19.2 µM
